27 compounds from ChEMBL document CHEMBL4145674, “Discovery of 3-Benzyl-1-( trans-4-((5-cyanopyridin-2-yl)amino)cyclohexyl)-1-arylurea Derivatives as Novel and Selective Cyclin-Dependent Kinase 12 (CDK12) Inhibitors” (J Med Chem, 2018) can be followed below.

In brackets after ≈: the same amount, converted by molar mass. Activity calls are given as the source filed them. The rule behind the calls is not given here. Bounds are passed on as bounds.

One may read the IC50 as the concentration at which inhibition is half-maximal. By solubility is commonly meant the dissolved amount per volume that the medium holds. In general, chromatographic logD refers to a lipophilicity value derived from retention on a column. Higher therefore signals higher lipophilicity.

For one data set, the target named is CDK12/Cyclin K (Homo sapiens, UniProt Q9NYV4). The data set can be described thus: Inhibition of N-terminal FLAG-tagged human full-length CDK12 (1 to 1490 residues)/N-terminal His-tagged CycK (1 to 580 residues) expressed in Sf9 cells assessed as reduction in ATP-dependent ULight-4E-BP1 (Thr37/Thr46) substrate peptide phosphorylation pre-incubated for 60 mins by LANCE Ultra assay. (TR-FRET usually uses a lanthanide donor and a delayed reading to cut background.)
Sequence of CDK12/Cyclin K (O75909 whole entry, the tested form may be a part): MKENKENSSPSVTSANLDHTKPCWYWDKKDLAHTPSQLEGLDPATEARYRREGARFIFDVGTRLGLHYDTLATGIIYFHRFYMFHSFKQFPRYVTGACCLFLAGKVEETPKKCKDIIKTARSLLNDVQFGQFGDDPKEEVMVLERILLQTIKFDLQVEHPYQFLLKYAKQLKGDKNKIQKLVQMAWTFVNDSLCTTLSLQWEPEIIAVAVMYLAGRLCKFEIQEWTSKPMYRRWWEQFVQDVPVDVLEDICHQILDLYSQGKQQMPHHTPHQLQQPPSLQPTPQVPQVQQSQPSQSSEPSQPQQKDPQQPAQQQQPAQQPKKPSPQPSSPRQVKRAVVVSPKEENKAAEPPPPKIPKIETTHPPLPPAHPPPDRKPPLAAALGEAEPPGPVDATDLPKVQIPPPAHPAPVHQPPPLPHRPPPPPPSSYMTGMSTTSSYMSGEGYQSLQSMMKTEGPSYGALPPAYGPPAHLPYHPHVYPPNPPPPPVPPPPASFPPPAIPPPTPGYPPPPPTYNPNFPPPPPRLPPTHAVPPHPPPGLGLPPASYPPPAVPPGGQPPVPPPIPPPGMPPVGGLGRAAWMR
Sequence of CDK12/Cyclin K (Q9NYV4 whole entry, the tested form may be a part): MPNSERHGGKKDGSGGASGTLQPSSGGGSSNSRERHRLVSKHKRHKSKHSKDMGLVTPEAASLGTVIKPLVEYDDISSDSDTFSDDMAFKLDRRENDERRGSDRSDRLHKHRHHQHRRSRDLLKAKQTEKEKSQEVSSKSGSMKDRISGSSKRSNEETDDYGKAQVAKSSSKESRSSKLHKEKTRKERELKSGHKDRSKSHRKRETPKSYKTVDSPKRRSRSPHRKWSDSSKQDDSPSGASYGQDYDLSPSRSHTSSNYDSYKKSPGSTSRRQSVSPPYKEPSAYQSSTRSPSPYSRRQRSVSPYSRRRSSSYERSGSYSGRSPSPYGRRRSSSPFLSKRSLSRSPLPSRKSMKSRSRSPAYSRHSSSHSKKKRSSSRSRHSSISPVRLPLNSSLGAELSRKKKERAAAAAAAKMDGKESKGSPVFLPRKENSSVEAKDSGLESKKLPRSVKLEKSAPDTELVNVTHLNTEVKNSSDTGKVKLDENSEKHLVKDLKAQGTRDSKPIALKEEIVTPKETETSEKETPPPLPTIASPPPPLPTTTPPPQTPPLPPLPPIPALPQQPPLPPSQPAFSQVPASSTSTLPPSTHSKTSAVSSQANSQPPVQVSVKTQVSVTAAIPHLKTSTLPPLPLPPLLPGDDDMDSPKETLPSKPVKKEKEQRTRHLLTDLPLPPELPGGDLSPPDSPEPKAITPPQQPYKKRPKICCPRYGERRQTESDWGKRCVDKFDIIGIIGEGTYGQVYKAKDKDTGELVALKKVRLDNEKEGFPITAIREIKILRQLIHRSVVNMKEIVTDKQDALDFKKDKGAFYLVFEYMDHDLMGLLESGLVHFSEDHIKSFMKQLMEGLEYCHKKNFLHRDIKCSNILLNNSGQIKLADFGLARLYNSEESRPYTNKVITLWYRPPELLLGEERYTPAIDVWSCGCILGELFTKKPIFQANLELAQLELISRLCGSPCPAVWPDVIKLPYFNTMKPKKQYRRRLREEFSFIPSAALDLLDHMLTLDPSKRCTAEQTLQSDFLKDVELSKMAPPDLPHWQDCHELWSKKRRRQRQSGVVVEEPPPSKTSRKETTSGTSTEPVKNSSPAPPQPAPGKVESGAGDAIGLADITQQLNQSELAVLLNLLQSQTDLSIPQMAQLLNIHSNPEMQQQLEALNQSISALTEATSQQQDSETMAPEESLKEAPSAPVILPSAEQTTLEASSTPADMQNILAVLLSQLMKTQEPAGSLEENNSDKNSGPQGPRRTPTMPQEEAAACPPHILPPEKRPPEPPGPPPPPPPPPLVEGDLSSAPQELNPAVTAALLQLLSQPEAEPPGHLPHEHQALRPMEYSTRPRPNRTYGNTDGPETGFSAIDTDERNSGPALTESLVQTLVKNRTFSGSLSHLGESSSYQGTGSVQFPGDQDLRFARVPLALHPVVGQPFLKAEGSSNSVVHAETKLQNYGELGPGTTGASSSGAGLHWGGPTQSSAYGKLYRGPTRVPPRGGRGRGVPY

Another data set concerns the target CDK9/cyclin T1 (Homo sapiens, UniProt P50750). Format: protein-complex assay.
A further data set addresses CDK8/Cyclin C (Homo sapiens, UniProt P49336). As to the kind of experiment: Inhibition of GST-tagged human CDK8/CycC (04 to 109 residues) using kinase tracer 236 probe incubated for 60 mins by TR-FRET assay. Format: protein-complex assay.
The next data set addresses CDK2/Cyclin A2 (Homo sapiens, UniProt P24941). The data set can be described thus: Inhibition of GST-tagged human CDK2/CCNA2 (04 to 103 residues) pre-incubated for 5 mins before addition of histone H1 substrate and [gamma-33P]ATP and measured after 20 mins by radiometric assay. The format is protein-complex assay. A digest of the protocol:
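GST-CDK2/CCNA2 at 1.8 mU/well in 25 mM HEPES pH 7.5, 10 mM Mg acetate, 1 mM DTT. Compound and enzyme together 5 min at room temperature before ATP start. Final levels: histone H1 1 μg/well, [γ-33P]ATP 500 nM. Reaction 20 min at room temperature, stopped with 10% TCA. Filter capture, phosphoric acid wash, scintillation counting. IC50 reported.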

A further data set concerns the target CDK7/Cyclin H/MNAT1 (Homo sapiens, UniProt P50613).
A short description of data set [1]: Solubility in aqueous buffer solution at pH 6.8 by UV absorbance spectroscopy. Format: physicochemical. The method, boiled down: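 Compound in DMSO spiked into aqueous buffer pH 6.8 and incubated. Precipitate removed by filtration, dissolved compound quantified by UV absorbance of the filtrate.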
Data set [2] is described as follows: Partition coefficient between 1-octanol and aqueous buffer, log D of the compound at pH 7.4 buffer by chromatography. The format is physicochemical. Particulars: 1-octanol/aqueous buffer. A digest of the protocol:
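log D as octanol/buffer partition at pH 7.4, determined chromatographically.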

Data set [3] can be described thus: Permeability of the compound at 10 umol/L incubated for 3 hrs by LC/MS/MS detection based PAMPA method. Format: ADME. Particulars: read-out: permeability. The method, boiled down: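 PAMPA: donor buffer pH 7.4 holding 10 μmol/L compound; acceptor filter coated with GIT-0 lipid, acceptor sink buffer. 3 h at room temperature. Compound in donor and acceptor wells quantified by LC/MS/MS.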
On the technique in general: In PAMPA a lipid-coated filter parts donor from acceptor wells.

For data set [4], the target named is Cyclin-dependent kinase 12 (Homo sapiens, UniProt Q9NYV4). The data set can be described thus: Time dependent inhibition of human CDK12 incubated for 0 to 5 hrs using ULight-4E-BP1 (Thr37/Thr46) substrate by LANCE system based assay.
Sequence of Cyclin-dependent kinase 12 (Q9NYV4 whole entry, looked up, the tested form may be a part): as the sequence (Q9NYV4 whole entry, the tested form may be a part) above
For a further data set, the species on record is Homo sapiens. The data set can be described thus: Selectivity index, ratio of IC50 for inhibition of GST-tagged human CDK2/CCNA2 (04 to 103 residues) to IC50 for inhibition of N-terminal FLAG-tagged human full-length CDK12 (1 to 1490 residues)/N-terminal His-tagged CycK (1 to 580 residues) expressed in Sf9 cells. The method, boiled down:
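Ratio of two IC50s. CDK2/CCNA2: radiometric assay, 1.8 mU/well enzyme, histone H1 (1 μg/well), 500 nM [γ-33P]ATP, 5 min compound preincubation, 20 min at room temperature, TCA stop, filter-bound counts. In-house CDK12/CycK (30 nM): LANCE TR-FRET, ULight-4E-BP1 peptide 150 nM, ATP 10 μM, HEPES pH 7.5, 60 min preincubation, EDTA/Eu-antibody stop.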

Sequence of CDK9/cyclin T1 (O60563 whole entry, the tested form may be a part): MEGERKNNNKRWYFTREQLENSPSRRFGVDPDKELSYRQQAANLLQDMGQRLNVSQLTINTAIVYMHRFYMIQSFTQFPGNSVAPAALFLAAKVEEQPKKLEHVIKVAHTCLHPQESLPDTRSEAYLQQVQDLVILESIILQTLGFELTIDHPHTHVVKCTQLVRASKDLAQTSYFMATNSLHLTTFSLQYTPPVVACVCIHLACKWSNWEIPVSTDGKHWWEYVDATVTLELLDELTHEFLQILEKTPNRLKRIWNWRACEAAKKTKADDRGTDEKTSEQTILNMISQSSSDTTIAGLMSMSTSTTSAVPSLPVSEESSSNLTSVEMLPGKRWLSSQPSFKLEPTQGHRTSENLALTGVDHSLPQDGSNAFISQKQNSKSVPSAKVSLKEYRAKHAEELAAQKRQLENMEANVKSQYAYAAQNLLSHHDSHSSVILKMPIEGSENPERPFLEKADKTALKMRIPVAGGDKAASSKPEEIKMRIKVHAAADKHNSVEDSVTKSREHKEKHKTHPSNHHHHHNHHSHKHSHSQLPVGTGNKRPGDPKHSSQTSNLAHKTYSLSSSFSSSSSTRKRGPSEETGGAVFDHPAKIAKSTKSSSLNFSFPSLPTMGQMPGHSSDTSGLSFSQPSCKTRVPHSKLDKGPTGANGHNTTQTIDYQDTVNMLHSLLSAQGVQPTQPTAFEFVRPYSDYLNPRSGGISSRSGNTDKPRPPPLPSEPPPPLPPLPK
Sequence of CDK9/cyclin T1 (P50750 whole entry, the tested form may be a part): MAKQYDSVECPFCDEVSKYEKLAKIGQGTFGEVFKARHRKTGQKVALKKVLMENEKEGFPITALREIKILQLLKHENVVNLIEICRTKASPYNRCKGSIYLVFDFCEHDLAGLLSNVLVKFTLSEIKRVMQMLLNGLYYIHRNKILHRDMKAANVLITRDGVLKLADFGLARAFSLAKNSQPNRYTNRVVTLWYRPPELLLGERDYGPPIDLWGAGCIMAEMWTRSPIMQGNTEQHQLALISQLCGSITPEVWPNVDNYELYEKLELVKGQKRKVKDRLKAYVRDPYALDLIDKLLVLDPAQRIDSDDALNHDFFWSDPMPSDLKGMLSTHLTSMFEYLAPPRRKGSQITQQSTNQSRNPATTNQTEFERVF
Sequence of CDK7/Cyclin H/MNAT1 (P51946 whole entry): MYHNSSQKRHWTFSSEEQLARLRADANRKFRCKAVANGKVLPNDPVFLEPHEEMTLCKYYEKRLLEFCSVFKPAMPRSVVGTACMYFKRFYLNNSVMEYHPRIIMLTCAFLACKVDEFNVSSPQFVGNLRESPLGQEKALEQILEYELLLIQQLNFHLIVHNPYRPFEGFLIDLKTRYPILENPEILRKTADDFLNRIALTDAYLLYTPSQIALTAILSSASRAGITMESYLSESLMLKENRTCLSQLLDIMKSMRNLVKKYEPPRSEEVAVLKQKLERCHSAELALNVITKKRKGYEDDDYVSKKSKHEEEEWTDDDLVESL
Sequence of CDK7/Cyclin H/MNAT1 (P50613 whole entry): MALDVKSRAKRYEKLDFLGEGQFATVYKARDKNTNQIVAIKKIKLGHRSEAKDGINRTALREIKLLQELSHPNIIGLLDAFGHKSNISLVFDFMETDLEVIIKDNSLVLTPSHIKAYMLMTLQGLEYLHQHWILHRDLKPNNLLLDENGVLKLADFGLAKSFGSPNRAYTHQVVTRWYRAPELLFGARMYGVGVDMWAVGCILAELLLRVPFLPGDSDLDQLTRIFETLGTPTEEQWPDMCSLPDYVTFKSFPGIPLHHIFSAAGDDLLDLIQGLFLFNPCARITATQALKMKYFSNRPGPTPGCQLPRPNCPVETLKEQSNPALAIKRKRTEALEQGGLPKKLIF
Sequence of CDK7/Cyclin H/MNAT1 (P51948 whole entry, further chain): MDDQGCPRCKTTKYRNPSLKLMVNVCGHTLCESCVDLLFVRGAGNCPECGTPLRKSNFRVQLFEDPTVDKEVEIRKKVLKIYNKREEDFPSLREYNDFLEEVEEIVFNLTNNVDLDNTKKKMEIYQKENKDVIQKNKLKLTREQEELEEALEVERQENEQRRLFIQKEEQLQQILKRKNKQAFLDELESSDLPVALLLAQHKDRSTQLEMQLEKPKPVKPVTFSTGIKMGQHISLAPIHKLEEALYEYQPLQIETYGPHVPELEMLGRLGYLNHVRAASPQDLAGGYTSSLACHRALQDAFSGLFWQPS
Sequence of CDK8/Cyclin C (P49336 whole entry, the tested form may be a part): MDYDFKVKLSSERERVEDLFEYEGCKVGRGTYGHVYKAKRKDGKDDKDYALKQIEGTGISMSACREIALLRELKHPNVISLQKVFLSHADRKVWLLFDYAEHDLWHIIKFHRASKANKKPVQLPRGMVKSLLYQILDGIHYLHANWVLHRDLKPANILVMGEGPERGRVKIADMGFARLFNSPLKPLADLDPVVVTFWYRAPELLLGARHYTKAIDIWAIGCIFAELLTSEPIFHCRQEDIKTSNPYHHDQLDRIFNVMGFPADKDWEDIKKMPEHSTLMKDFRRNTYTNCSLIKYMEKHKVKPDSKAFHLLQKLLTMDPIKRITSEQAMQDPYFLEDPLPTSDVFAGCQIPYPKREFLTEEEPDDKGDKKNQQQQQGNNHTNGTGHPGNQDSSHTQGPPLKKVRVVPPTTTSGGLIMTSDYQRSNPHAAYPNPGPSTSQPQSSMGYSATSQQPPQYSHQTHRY
Sequence of CDK8/Cyclin C (P24863 whole entry, further chain, the tested form may be a part): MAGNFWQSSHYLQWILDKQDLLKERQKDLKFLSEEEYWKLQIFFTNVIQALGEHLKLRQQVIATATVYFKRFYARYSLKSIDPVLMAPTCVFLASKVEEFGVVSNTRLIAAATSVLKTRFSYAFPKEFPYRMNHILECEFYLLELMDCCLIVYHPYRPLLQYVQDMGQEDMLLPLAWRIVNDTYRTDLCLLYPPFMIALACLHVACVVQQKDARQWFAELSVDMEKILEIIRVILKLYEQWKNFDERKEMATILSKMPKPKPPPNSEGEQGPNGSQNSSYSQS

Turning to `Cn1cc(-c2ccc(S(=O)(=O)N3CCC(Nc4ccc(C#N)cn4)CC3)cc2)cn1`, the half-inhibitory concentration (IC50) is 360 nM on CDK12/Cyclin K; greater than 30 µM against CDK9/cyclin T1; greater than 10 µM against CDK8/Cyclin C; 0.01 µM on CDK2/Cyclin A2; greater than 10 µM at CDK7/Cyclin H/MNAT1.
As for `CCNC(=O)N(c1ccc(-c2cnn(C)c2)cc1)[C@H]1CC[C@H](Nc2ccc(C#N)cn2)CC1`, the IC50 on CDK12/Cyclin K stood at 460 nM; at CDK2/Cyclin A2, 4.8 µM.
On to `COC(=O)N(c1ccc(-c2cnn(C)c2)cc1)[C@H]1CC[C@H](Nc2ccc(C#N)cn2)CC1`, for which the IC50 at CDK12/Cyclin K was found to be 200 nM; on CDK2/Cyclin A2, 1.6 µM.
In the case of `Cn1c(-c2ccc(N(C(=O)NCc3ccccc3)[C@H]3CC[C@H](Nc4ccc(C#N)cn4)CC3)cc2)cccc1=O`, the results for the IC50 on CDK12/Cyclin K, against CDK9/cyclin T1 and at CDK2/Cyclin A2 were 310 nM, greater than 30 µM and 27 µM, respectively. The solubility in data set [1] was less than 0.09 µg/mL. Further, the chromatographic logD in data set [2] is 2.6.
For `Cn1cc(-c2ccc(S(=O)(=O)N3CCC(Nc4cccc(C#N)n4)CC3)cc2)cn1`, the half-inhibitory concentration (IC50) at CDK12/Cyclin K was greater than 30000 nM; against CDK2/Cyclin A2, 46 µM.
Take `Cn1cc(-c2ccc(N(C(=O)OCc3ccccc3)[C@H]3CC[C@H](Nc4ccc(C#N)cn4)CC3)cc2)cn1`: the half-inhibitory concentration (IC50) on CDK12/Cyclin K amounted to 640 nM; against CDK2/Cyclin A2 it was 2.5 µM.
On to `Cn1cc(-c2ccc(S(=O)(=O)N3CCC(Nc4ccccn4)CC3)cc2)cn1`, for which the IC50 at CDK12/Cyclin K is greater than 30000 nM; on CDK2/Cyclin A2 it was 1.2 µM.
With `Cn1cc(-c2ccc(S(=O)(=O)N3CCC(Nc4cc(C#N)ccn4)CC3)cc2)cn1`, the IC50 is greater than 30000 nM at CDK12/Cyclin K and 0.032 µM at CDK2/Cyclin A2.
For `CC(=O)N(c1ccc(-c2cnn(C)c2)cc1)[C@H]1CC[C@@H](Nc2ccc(C#N)cn2)CC1`, the half-inhibitory concentration (IC50) at CDK12/Cyclin K is greater than 30000 nM; against CDK2/Cyclin A2, greater than 100 µM.
Turning to `Cn1cc(-c2ccc(CN3CCC(Nc4ccc(C#N)cn4)CC3)cc2)cn1`, on CDK12/Cyclin K, the IC50 was 16000 nM.
Turning to `COc1ccc(NC2CCN(S(=O)(=O)c3ccc(-c4cnn(C)c4)cc3)CC2)nc1`, the IC50 is greater than 30000 nM at CDK12/Cyclin K and 21 µM against CDK2/Cyclin A2.
On to `N#Cc1ccc(N[C@H]2CC[C@H](N(C(=O)NCc3ccccc3)c3ccc(-c4cccnc4)cc3)CC2)nc1`, for which the IC50 on CDK12/Cyclin K is 59 nM; against CDK9/cyclin T1 it was greater than 30 µM; against CDK2/Cyclin A2 it was greater than 100 µM. Also, the solubility in data set [1] was 0.67 µg/mL (≈ 1.33 µM). In [2], the chromatographic logD stood at 3. For the same compound, in [3], the Papp at 3 h, 10 µM stood at 28 ×10⁻⁶ cm/s.
Take `Cn1ccc(-c2ccc(N(C(=O)NCc3ccccc3)[C@H]3CC[C@H](Nc4ccc(C#N)cn4)CC3)cc2)cc1=O`: the 50% inhibitory concentration (IC50) at CDK12/Cyclin K is 44 nM; at CDK9/cyclin T1 it was greater than 30 µM; against CDK2/Cyclin A2, greater than 100 µM. This compound also yielded a solubility in data set [1] of less than 0.08 µg/mL. The compound also came in with a chromatographic logD in [2] of 2.3. Besides, in data set [3], the Papp at 3 h, 10 µM is 24.7 ×10⁻⁶ cm/s.
With `Cn1cc(-c2ccc(N([C@H]3CC[C@H](Nc4ccc(C#N)cn4)CC3)S(C)(=O)=O)cc2)cn1`, the IC50 on CDK12/Cyclin K was determined as 110 nM; on CDK2/Cyclin A2, 0.031 µM.
On to `Cn1cc(-c2ccc(N[C@H]3CC[C@H](Nc4ccc(C#N)cn4)CC3)cc2)cn1`, for which the IC50 on CDK12/Cyclin K was 8600 nM; on CDK2/Cyclin A2, 9.8 µM.
As for `Cn1cc(-c2ccc(N(C(=O)CCc3ccccc3)[C@H]3CC[C@H](Nc4ccc(C#N)cn4)CC3)cc2)cn1`, the IC50 amounted to 160 nM at CDK12/Cyclin K and 2.9 µM at CDK2/Cyclin A2.
As for `CN(C)C/C=C/C(=O)Nc1ccc(C(=O)N2CCC[C@@H](Nc3ncc(Cl)c(-c4c[nH]c5ccccc45)n3)C2)cc1`, the TDI result in data set [4] is “Active”.
For `Cn1cc(-c2ccc(S(=O)(=O)N3CCC(Nc4ccc(C#N)cc4)CC3)cc2)cn1`, the IC50 at CDK12/Cyclin K was greater than 30000 nM.
Regarding `Cn1cc(-c2ccc(N(C(=O)NCc3ccccc3)[C@H]3CC[C@H](Nc4ccc(C#N)cn4)CC3)cc2)cn1`, the IC50 on CDK12/Cyclin K is 63 nM; against CDK9/cyclin T1 it was greater than 30 µM; against CDK2/Cyclin A2, greater than 100 µM. For the same compound, in [1], the concentration in solution (solubility) was 0.33 µg/mL (≈ 0.653 µM). Further, in data set [2], the chromatographic logD amounted to 2.8. In data set [3], the Papp at 3 h, 10 µM amounted to 28.8 ×10⁻⁶ cm/s. Moreover, the Ratio IC50 in the data set filed under Homo sapiens was greater than 800.
For `Cn1cc(-c2ccc(C(=O)N3CCC(Nc4ccc(C#N)cn4)CC3)cc2)cn1`, the IC50 at CDK12/Cyclin K stood at 23000 nM.
For the compound `CN(c1ccc(C#N)cn1)C1CCN(S(=O)(=O)c2ccc(-c3cnn(C)c3)cc2)CC1`, the IC50 is greater than 30000 nM at CDK12/Cyclin K and 68 µM at CDK2/Cyclin A2.
As to `CC(=O)N(c1ccc(-c2cnn(C)c2)cc1)[C@H]1CC[C@H](Nc2ncc3ccccc3n2)CC1`, the 50% inhibitory concentration (IC50) at CDK12/Cyclin K was determined as 13 nM; against CDK2/Cyclin A2, 0.024 µM.
Take `Cn1cc(-c2ccc(N(C(=O)NCC3CCCCC3)[C@H]3CC[C@H](Nc4ccc(C#N)cn4)CC3)cc2)cn1`: the results for the half-inhibitory concentration (IC50) on CDK12/Cyclin K and against CDK2/Cyclin A2 were 99 nM and greater than 100 µM, respectively.
For `Cn1cc(-c2ccc(S(=O)(=O)N3CCC(Nc4ccc(C(F)(F)F)cn4)CC3)cc2)cn1`, in that order: 1800 nM and 0.0058 µM.
On to `CC(=O)N(c1ccc(-c2cnn(C)c2)cc1)[C@H]1CC[C@H](Nc2ccc(C#N)cn2)CC1`, for which the IC50 at CDK12/Cyclin K was 130 nM; at CDK2/Cyclin A2, 0.47 µM.
Consider `N#Cc1ccc(N[C@H]2CC[C@H](N(C(=O)NCc3ccccc3)c3ccccc3)CC2)nc1`, for which the IC50 was 63 nM at CDK12/Cyclin K, greater than 30 µM against CDK9/cyclin T1 and 56 µM at CDK2/Cyclin A2. This compound had a solubility in [1] of 4 µg/mL (≈ 9.4 µM). Besides, the chromatographic logD in [2] was 3.3.
The like results for `Cn1cccc(-c2ccc(N(C(=O)NCc3ccccc3)[C@H]3CC[C@H](Nc4ccc(C#N)cn4)CC3)cc2)c1=O` were, in that order, 250 nM, 15 µM, 18 µM, 4.7 µg/mL (≈ 8.82 µM) and 2.7.
